Results on 1 molecule are retold here after ChEMBL document CHEMBL1921709, “Synthesis and activity of new macrolones: conjugates between 6(7)-(2'-aminoethyl)-amino-1-cyclopropyl-3-carboxylic acid (2'-hydroxyethyl) amides and 4″-propenoyl-azithromycin” (2011).

In brackets after ≈: the same amount, converted by molar mass.

Common to all, as to format: functional
In test [1] the test system is Staphylococcus aureus. Nature of the test: Antibacterial activity against erythromycin-sensitive Staphylococcus aureus ATCC 13709 by broth microdilution method. An outline of the steps:
(§1)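 Broth microdilution following CLSI guidelines, using two-fold serial dilutions of compound. Bacteria were first grown on appropriate agar plates. Read-out is growth inhibition, reported as MIC.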
On the technique in general: Dilution methods test growth across graded concentrations, often in twofold steps.

Test [2] has as its system Streptococcus pyogenes. The test can be described thus: Antibacterial activity against erythromycin-sensitive Streptococcus pyogenes 3565 by broth microdilution method. An outline of the steps: (§2)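 Broth microdilution following CLSI guidelines, except that 5% horse serum replaced lysed blood in the Streptococcus medium. Two-fold serial dilutions of compound were used. Bacteria were first grown on appropriate agar plates. Read-out is growth inhibition, reported as MIC.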

The subject of test [3] is Streptococcus pneumoniae. Nature of the test: Antibacterial activity against constitutive macrolide, lincosamide, streptogramin-resistant Streptococcus pneumoniae 58 spain by broth microdilution method. A digest of the protocol: (§3)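 CLSI broth microdilution MIC with automated double dilutions of compound. The medium was supplemented with 5% horse serum in place of lysed blood. Bacteria were pre-grown on appropriate agar plates.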

The subject of test [4] is Staphylococcus aureus. Nature of the test: Antibacterial activity against constitutive macrolide, lincosamide, streptogramin-resistant Staphylococcus aureus PK2 by broth microdilution method. A digest of the protocol: (§4)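 Standard CLSI broth microdilution MIC test with automated double dilutions of compound. Bacteria were pre-grown on appropriate agar plates.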
The test system of test [5] is Streptococcus pneumoniae. The test can be described thus: Antibacterial activity against erythromycin-sensitive Streptococcus pneumoniae SP 030 by broth microdilution method. An outline of the steps: as §2
The subject of a further test is Haemophilus influenzae. The test can be described thus: Antibacterial activity against Haemophilus influenzae ATCC 49247 by broth microdilution method. A digest of the protocol:
as §1

The subject of test [6] is Streptococcus pneumoniae. Nature of the test: Antibacterial activity against efflux-mediated macrolide-resistant Streptococcus pneumoniae Ci137 by broth microdilution method. An outline of the steps:
as §3

The test system of test [7] is Streptococcus pneumoniae. The test can be described thus: Antibacterial activity against inducible macrolide-resistant, constitutive lincosamide and streptogramin-resistant Streptococcus pneumoniae 134 GR M by broth microdilution method. An outline of the steps: as §3
For test [8], the system named is Staphylococcus aureus. Nature of the test: Antibacterial activity against inducible macrolide, lincosamide and streptogramin B-resistant Staphylococcus aureus 90256/97 by broth microdilution method. An outline of the steps:
as §4

For test [9], the system named is Streptococcus pyogenes. Nature of the test: Antibacterial activity against efflux-mediated macrolide-resistant Streptococcus pyogenes Finland 2 by broth microdilution method. A digest of the protocol:
as §3

The subject of a further test is Moraxella catarrhalis. The test can be described thus: Antibacterial activity against Moraxella catarrhalis ATCC 23246 by broth microdilution method. An outline of the steps: as §1
In test [10] the test system is Streptococcus pyogenes. Nature of the test: Antibacterial activity against constitutive macrolide, lincosamide, streptogramin-resistant Streptococcus pyogenes 166 GR-Micro by broth microdilution method. An outline of the steps: as §3
Test [11] deals with Staphylococcus aureus. The test can be described thus: Antibacterial activity against efflux-mediated macrolide-resistant Staphylococcus aureus PK1 by broth microdilution method. An outline of the steps: as §4
The subject of test [12] is Streptococcus pyogenes. The test can be described thus: Antibacterial activity against inducible macrolide-lincosamide-streptogramin B resistant Streptococcus pyogenes Finland 11 by broth microdilution method. An outline of the steps: as §3

On to `CC[C@H]1OC(=O)[C@H](C)[C@@H](O[C@H]2C[C@@](C)(OC)[C@@H](O)[C@H](C)O2)[C@H](C)[C@@H](O[C@@H]2O[C@H](C)C[C@H](N(C)C)[C@H]2O)[C@](C)(O)C[C@@H](C)CN(C)[C@H](C)[C@@H](O)[C@]1(C)O` [AZITHROMYCIN], for which the MIC against Staphylococcus aureus [1] was 0.5 µg/mL (≈ 0.668 µM); in the test with Streptococcus pyogenes [2], no more than 0.125 µg/mL; with Streptococcus pneumoniae [3], greater than 64 µg/mL; in the test on Staphylococcus aureus [4], greater than 64 µg/mL; in the test with Streptococcus pneumoniae [5] it was no more than 0.125 µg/mL; against Haemophilus influenzae it was 1 µg/mL (≈ 1.34 µM). Besides, the MIC with Streptococcus pneumoniae [6] is 8 µg/mL (≈ 10.7 µM); against Streptococcus pneumoniae [7] it was greater than 64 µg/mL; with Staphylococcus aureus [8], greater than 64 µg/mL; against Streptococcus pyogenes [9], 8 µg/mL (≈ 10.7 µM); in the test with Moraxella catarrhalis, no more than 0.125 µg/mL; in the test with Streptococcus pyogenes [10], greater than 64 µg/mL. Also, the MIC with Staphylococcus aureus [11] was greater than 64 µg/mL; in the test with Streptococcus pyogenes [12] it was 16 µg/mL (≈ 21.4 µM).
